Assay results from ChEMBL document CHEMBL1121733, “Synthesis and evaluation of ureido- and vinylureidopenicillins as inhibitors of intraruminal lactic acid production” (J Med Chem, 1981).
Values after ≈ are worked out from the molar mass of the structure shown.

Assays:
Enterococcus faecium = experiment: In vitro Minimum inhibitory concentration against Streptococcus faecium ATCC 8043-2; assay type: functional
Outline: (§1)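 Twofold broth microdilution from 200 to 0.0008 µg/mL in brain–heart infusion broth with 0.066 g/L tetrazolium chloride. Inoculum was 1 µL of a 1:10 dilution of an 18 h, 37 °C culture. Plates incubated 16 h at 37 °C, with growth read as red precipitate. Triplicate trays per compound per organism.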

[1] = Effective inhibition concentration for reduction of propionic acid production to less than 95% of control; assay type: functional
Outline: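 Rumen fluid from a fistulated bovine, strained and mixed 1:1 with CO2-saturated buffer with moderate substrate at normal intraruminal pH (volatile fatty acid model). Retest dilutions from 0.5 mg/mL stock down to 0.004 mg/mL, triplicate tubes, 9 h. Stopped with 25% metaphosphoric acid, centrifuged, propionate measured by GC-FID. Value is the minimum concentration giving propionate below 95% of control.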

Staphylococcus aureus [2] = experiment: (§2) In vitro Minimum inhibitory concentration against Staphylococcus penicillin G resistant); assay type: functional
Outline: (§3)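 Broth microdilution in brain–heart infusion broth with 0.066 g/L tetrazolium chloride. Serial twofold dilutions from 200 to 0.0008 µg/mL. Inoculum: 1 µL of a 1:10 dilution of an 18 h, 37 °C culture. Incubated 16 h at 37 °C; growth read as red precipitate. MIC taken from triplicate trays per compound per organism.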

[3] = Lipophilicity estimated on reversed phase TLC; assay type: physicochemical; conditions: silicone oil-coated silica gel plates, 30% MeOH in pH 7.0 buffer
Outline: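 Reversed-phase TLC on silica gel G plates dipped in 20 vol % silicone oil in hexane and dried. Mobile phase 30 vol % MeOH in pH 7.0 buffer. ΔR_M measured against a reference compound run on every plate, averaged over 2–6 plates.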

[4] = Percent inhibition of lactic acid production by the compound at 50 p.p.m.; assay type: functional; set-up: scale not given: the % may be the effect or the level left
Outline: (§4)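 Screen at 50, 5 and 0.5 µg/mL of incubation contents in strained bovine rumen fluid mixed 1:1 with CO2-saturated glucose/trypticase buffer, 5.5 h at 39 °C. Stopped with metaphosphoric acid, l(+)-lactate measured enzymatically. Expressed as lactate production as % of control incubations without compound.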

[5] = Percent inhibition of lactic acid production by the compound at 0.5 p.p.m.; assay type: functional; set-up: scale not given: the % may be the effect or the level left; outline: as §4
Staphylococcus aureus [6] = experiment: In vitro Minimum inhibitory concentration against Staphylococcus aureus ATCC 6538P (penicillin G sensitive); assay type: functional; outline: as §1
Streptococcus pyogenes = experiment: In vitro Minimum inhibitory concentration against Streptococcus pyogenes ATCC 8668; assay type: functional; outline: as §1
[7] = Effective inhibition concentration for reduction of lactic acid production to less than 10% of control; assay type: functional
Outline: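 Bovine rumen fluid from a fistulated animal, strained through cheesecloth, mixed 1:1 with CO2-saturated buffer (glucose 27 g/L, trypticase 1.50 g/L, Na2HPO4 4.26 g/L). Compounds retested from 0.5 mg/mL stock serially diluted to 0.004 mg/mL, duplicate tubes, 5.5 h at 39 °C. Stopped with 25% metaphosphoric acid, centrifuged, l(+)-lactate measured enzymatically. Value is the minimum concentration giving lactate below 10% of no-compound control.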

[8] = Percent inhibition of lactic acid production by the compound at 5 p.p.m.; assay type: functional; set-up: scale not given: the % may be the effect or the level left; outline: as §4
Escherichia coli = experiment: In vitro Minimum inhibitory concentration against Escherichia coli ATCC 25922; assay type: functional; outline: as §1
Staphylococcus aureus [9] = experiment: as §2; assay type: functional, staphylococcus pureus; outline: as §3

| SMILES | MIC (Enterococcus faecium) | Dose [1] | MIC (Staphylococcus aureus [2]) | Delta RM [3] | Control [4] | Control [5] | MIC (Staphylococcus aureus [6]) | MIC (Streptococcus pyogenes) | Concentration [7] | Control [8] | MIC (Escherichia coli) | MIC (Staphylococcus aureus [9]) |
| --- | --- | --- | --- | --- | --- | --- | --- | --- | --- | --- | --- | --- |
| CC1(C)SC2C(NC(=O)NCc3ccc4ccccc4c3)C(=O)N2[C@H]1C(=O)[O-].[Na+] (some centres not stated) | 3.12 µg/mL | 5 µg/mL | 50 µg/mL | 0 | 9% | 4% | 0.05 µg/mL | 0.05 µg/mL | 0.08 µg/mL | 4% | > 200 µg/mL |  |
| CC1(C)SC2C(NC(=O)NCCc3ccc4ccccc4c3)C(=O)N2[C@H]1C(=O)[O-].[Na+] (some centres not stated) | 6.25 µg/mL | > 10 µg/mL |  | 0.89 | 9% | 2% | 0.1 µg/mL | 0.05 µg/mL | 0.31 µg/mL | 7% | > 200 µg/mL | 25 µg/mL |
| CC1(C)SC2C(NC(=O)Nc3ccccc3)C(=O)N2[C@H]1C(=O)[O-].[Na+] (some centres not stated) |  |  |  | -0.75 | 3% | 96% |  |  |  | 110% |  |  |
| CC1(C)SC2C(NC(=O)NC3CCCCC3)C(=O)N2[C@H]1C(=O)[O-].[Na+] (some centres not stated) |  |  |  | -0.62 | 2% | 99% |  |  |  | 0% |  |  |
| CC1(C)S[C@@H]2[C@H](NC(=O)Cc3ccccc3)C(=O)N2[C@H]1C(=O)O [PENICILLIN G] | 0.4 µg/mL (≈ 1.2 µM) |  |  |  |  |  | 0.05 µg/mL (≈ 0.15 µM) | 0.01 µg/mL (≈ 0.0299 µM) |  |  | 25 µg/mL (≈ 74.8 µM) | 50 µg/mL (≈ 150 µM) |
| CC1(C)SC2C(NC(=O)N/C=C/c3ccc(Cl)cc3)C(=O)N2[C@H]1C(=O)[O-].[Na+] (some centres not stated) | > 200 µg/mL | > 10 µg/mL |  | 0.58 | 10% | 0% | 6.25 µg/mL | 3.12 µg/mL | 1.25 µg/mL | 2% | > 200 µg/mL | 50 µg/mL |
| CC(C)(C)c1ccc(/C=C/NC(=O)NC2C(=O)N3C2SC(C)(C)[C@@H]3C(=O)O)cc1.CCN(CC)CC (some centres not stated) |  |  |  | 1.31 |  |  |  |  |  |  |  |  |
| CC1(C)SC2C(NC(=O)N/C=C/c3cccc4ccccc34)C(=O)N2[C@H]1C(=O)[O-].[Na+] (some centres not stated) |  |  |  | 0.66 | 3% | 111% |  |  |  | 0% |  |  |
| C/C(=C\NC(=O)NC1C(=O)N2C1SC(C)(C)[C@@H]2C(=O)[O-])c1ccccc1.[Na+] (some centres not stated) |  |  |  | 0.3 | 0% | 87% |  |  |  | 5% |  |  |
| CC(C)NC(=O)NC1C(=O)N2C1SC(C)(C)[C@@H]2C(=O)[O-].[Na+] (some centres not stated) |  |  |  | -2 | 7% | 108% |  |  |  | 119% |  |  |
| CCOC(=O)c1ccc(NC(=O)NC2C(=O)N3C2SC(C)(C)[C@@H]3C(=O)O)cc1 (some centres not stated) |  |  |  |  | 3% | 101% |  |  |  | 95% |  |  |
| COc1cc(/C=C/NC(=O)NC2C(=O)N3C2SC(C)(C)[C@@H]3C(=O)[O-])cc(OC)c1OC.[Na+] (some centres not stated) |  |  |  | -0.45 | 8% | 105% |  |  |  | 2% |  |  |
| CC1(C)SC2C(NC(=O)NCCc3ccccc3)C(=O)N2[C@H]1C(=O)[O-].[Na+] (some centres not stated) | 3.12 µg/mL | 5 µg/mL | 50 µg/mL | -0.6 | 9% | 4% | 0.1 µg/mL | 0.1 µg/mL | 0.31 µg/mL | 6% | 100 µg/mL |  |
| CC1(C)SC2C(NC(=O)N/C=C/c3cccs3)C(=O)N2[C@H]1C(=O)[O-].[Na+] (some centres not stated) |  |  |  | -0.2 | 0% | 102% |  |  |  | 52% |  |  |
| CCOc1ccc(/C=C/NC(=O)NC2C(=O)N3C2SC(C)(C)[C@@H]3C(=O)[O-])cc1.[Na+] (some centres not stated) |  | > 10 µg/mL |  | 0.43 | 1% | 0% |  |  | 0.31 µg/mL | 1% |  |  |
| CC1(C)SC2C(NC(=O)N/C=C/c3ccc4c(c3)OCO4)C(=O)N2[C@H]1C(=O)[O-].[Na+] (some centres not stated) | 200 µg/mL | > 10 µg/mL |  | -0.06 | 4% | 0% | 6.25 µg/mL | 1.6 µg/mL | 0.16 µg/mL | 0% | 100 µg/mL | 50 µg/mL |
| CC1(C)SC2C(NC(=O)N/C=C/c3ccco3)C(=O)N2[C@H]1C(=O)[O-].[Na+] (some centres not stated) |  |  |  | -0.26 | 3% | 101% |  |  |  | 89% |  |  |
| CC1(C)SC2C(NC(=O)N/C=C/c3ccc(Cl)c(Cl)c3)C(=O)N2[C@H]1C(=O)[O-].[Na+] (some centres not stated) |  |  |  | 1.44 | 1% | 107% |  |  |  | 106% |  |  |
| CC(C)(C)c1ccc(/C=C/NC(=O)NC2C(=O)N3C2SC(C)(C)[C@@H]3C(=O)O)cc1 (some centres not stated) |  | > 10 µg/mL |  |  | 0% | 0% |  |  | 0.16 µg/mL | 0% |  |  |
| CC1(C)SC2C(NC(=O)N/C=C/c3ccc4ccccc4c3)C(=O)N2[C@H]1C(=O)[O-].[Na+] (some centres not stated) | 200 µg/mL | > 10 µg/mL |  | 1.05 | 8% | 1% | 3.12 µg/mL | 3.12 µg/mL | 0.31 µg/mL | 2% | > 200 µg/mL | 100 µg/mL |
| CC1(C)SC2C(NC(=O)NC3CC3c3ccccc3)C(=O)N2[C@H]1C(=O)[O-].[Na+] (some centres not stated) |  |  |  | -0.29 | 8% | 104% |  |  |  | 4% |  |  |
| CC1(C)SC2C(NC(=O)N/C=C/C3CCCCC3)C(=O)N2[C@H]1C(=O)[O-].[Na+] (some centres not stated) | 50 µg/mL | 2.5 µg/mL |  | 0.77 | 2% | 0% | 0.4 µg/mL | 0.2 µg/mL | 0.31 µg/mL | 2% | > 200 µg/mL | 50 µg/mL |
| CC(C)(C)c1ccc(/C=C/NC(=O)NC2C(=O)N3C2SC(C)(C)[C@@H]3C(=O)[O-])cc1.[Na+] (some centres not stated) | > 200 µg/mL |  |  | 1.31 |  |  | 3.12 µg/mL | 1.6 µg/mL |  |  | > 200 µg/mL | 100 µg/mL |
| Cc1ccc(/C=C/NC(=O)NC2C(=O)N3C2SC(C)(C)[C@@H]3C(=O)[O-])cc1.[Na+] (some centres not stated) |  | > 10 µg/mL |  | 0.5 | 2% | 0% |  |  | 0.31 µg/mL | 2% |  |  |
| CC1(C)SC2C(NC(=O)Nc3ccc(Cl)cc3)C(=O)N2[C@H]1C(=O)[O-].[Na+] (some centres not stated) |  |  |  | -0.01 | 2% | 102% |  |  |  | 112% |  |  |
| CC1(C)SC2C(NC(=O)N/C=C/c3cccc(Br)c3)C(=O)N2[C@H]1C(=O)[O-].[Na+] (some centres not stated) |  |  |  | 0.69 | 3% | 142% |  |  |  | 0% |  |  |
